Experimental data published in ChEMBL document CHEMBL3098020, “Synthesis and biological evaluation of novel 2-amino-3-aroyl-4-neopentyl-5-substituted thiophene derivatives as allosteric enhancers of the A₁ adenosine receptor” (Bioorg Med Chem, 2014).

Key:
[1] = molecular target: T1, Adenosine receptor A1 (Homo sapiens) (UniProt P30542); assay: Potentiation of CCPA-induced displacement of [3H]-DPCPX from human adenosine A1 receptor expressed in CHO cell membranes at 10 uM after 90 mins relative to CCPA-treated control
T1 sequence (whole entry): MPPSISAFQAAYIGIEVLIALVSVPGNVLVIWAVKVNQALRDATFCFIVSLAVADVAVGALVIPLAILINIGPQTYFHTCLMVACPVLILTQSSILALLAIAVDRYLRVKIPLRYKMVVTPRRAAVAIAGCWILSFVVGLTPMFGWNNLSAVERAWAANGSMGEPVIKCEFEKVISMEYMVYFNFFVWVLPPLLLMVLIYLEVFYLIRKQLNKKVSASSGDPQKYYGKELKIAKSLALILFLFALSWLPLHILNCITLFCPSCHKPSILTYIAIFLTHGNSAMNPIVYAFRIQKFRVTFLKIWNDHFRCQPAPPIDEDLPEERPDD
Method in brief: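 CCPA (0.01 nM–1 µM) competition against [³H]DPCPX in hA1-CHO membranes, with or without compound at 10 µM. Nonspecific binding defined with 1 µM DPCPX. Ki calculated from IC50 by the Cheng-Prusoff equation; CCPA Ki shift given as fold change; three experiments.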

[2] = molecular target: T1, Adenosine receptor A1 (Homo sapiens); assay: Potentiation of [3H]CCPA binding to human adenosine A1 receptor expressed in CHO cell membranes at 10 uM after 90 mins relative to [3H]CCPA-treated control
[3] = molecular target: T2, Adenosine receptor A3 (Homo sapiens) (UniProt P0DMS8); assay: Displacement of [3H]-MRE-3008-F20 from human adenosine A3 receptor expressed in CHO cell membranes at 10 uM by scintillation counting analysis relative to control
T2 sequence (whole entry): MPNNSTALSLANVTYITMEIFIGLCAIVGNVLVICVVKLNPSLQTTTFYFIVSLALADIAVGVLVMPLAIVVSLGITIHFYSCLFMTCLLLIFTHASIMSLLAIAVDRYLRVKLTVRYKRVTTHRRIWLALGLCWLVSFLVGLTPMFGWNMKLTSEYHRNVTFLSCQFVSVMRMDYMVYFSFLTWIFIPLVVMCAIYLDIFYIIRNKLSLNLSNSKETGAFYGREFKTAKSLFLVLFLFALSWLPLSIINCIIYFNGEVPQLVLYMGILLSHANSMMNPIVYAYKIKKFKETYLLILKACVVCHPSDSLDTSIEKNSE
Method in brief: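 A3-expressing CHO membranes in 50 mM Tris-HCl, 10 mM MgCl₂, 1 mM EDTA pH 7.4 with 2 nM [³H]MRE-3008-F20. Incubated 120 min at 4 °C. Compound 10 µM in 1% DMSO final. Filtration and scintillation counting; percent inhibition of specific binding.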

[4] = molecular target: Adenosine receptor A2a (Homo sapiens) (UniProt P29274); assay: Displacement of [3H]-ZM241385 from human adenosine A2A receptor expressed in CHO cell membranes at 10 uM by scintillation counting analysis relative to control
Method in brief: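 A2A-expressing CHO membranes, pretreated with adenosine deaminase, in 50 mM Tris-HCl, 10 mM MgCl₂ pH 7.4 with 1 nM [³H]ZM 241385. Incubated 60 min at 4 °C. Compound 10 µM in 1% DMSO final. Filtration and scintillation counting; percent inhibition of specific binding.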

[5] = molecular target: T1, Adenosine receptor A1 (Homo sapiens); assay: Displacement of [3H]-DPCPX from human adenosine A1 receptor expressed in CHO cell membranes at 10 uM by scintillation counting analysis relative to control
Method in brief: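 hA1-CHO membranes, pretreated with adenosine deaminase, in 50 mM Tris-HCl pH 7.4 with 1 nM [³H]DPCPX. Incubated 120 min at 25 °C. Compound 10 µM added from 100-fold DMSO stock, 1% DMSO final. Bound ligand collected on glass-fibre filters and counted by scintillation; percent inhibition of specific binding.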

[6] = molecular target: T1, Adenosine receptor A1 (Homo sapiens); assay: Allosteric enhancement of human adenosine A1 receptor expressed in CHO cells assessed as inhibition of forskolin-stimulated cAMP production at 100 nM preincubated for 10 mins followed by forskolin challenge measured after 5 mins by scintillation counting analysis in presence of CCPA relative to control; type: functional, cell-based
Method in brief: (§1)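 hA1-CHO cells (10⁶ cells/mL) in phosphate buffer with adenosine deaminase 1.0 IU/mL and Ro 20-1724 0.5 mM, preincubated 10 min at 37 °C. Compound added for 10 min, alone or at 100 nM with CCPA 1 pM. Forskolin 1 µM added for 5 min, stopped with cold 6% TCA. cAMP measured by [³H]-cAMP competition protein-binding assay; percent inhibition versus control; three experiments.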

[7] = molecular target: T1, Adenosine receptor A1 (Homo sapiens); assay: Allosteric enhancement of human adenosine A1 receptor expressed in CHO cells assessed as inhibition of forskolin-stimulated cAMP production at 10 uM preincubated for 10 mins followed by forskolin challenge measured after 5 mins by scintillation counting analysis relative to control; type: functional, cell-based; method in brief: as §1

Chain of Adenosine receptor A2a (Homo sapiens) (P29274 whole entry): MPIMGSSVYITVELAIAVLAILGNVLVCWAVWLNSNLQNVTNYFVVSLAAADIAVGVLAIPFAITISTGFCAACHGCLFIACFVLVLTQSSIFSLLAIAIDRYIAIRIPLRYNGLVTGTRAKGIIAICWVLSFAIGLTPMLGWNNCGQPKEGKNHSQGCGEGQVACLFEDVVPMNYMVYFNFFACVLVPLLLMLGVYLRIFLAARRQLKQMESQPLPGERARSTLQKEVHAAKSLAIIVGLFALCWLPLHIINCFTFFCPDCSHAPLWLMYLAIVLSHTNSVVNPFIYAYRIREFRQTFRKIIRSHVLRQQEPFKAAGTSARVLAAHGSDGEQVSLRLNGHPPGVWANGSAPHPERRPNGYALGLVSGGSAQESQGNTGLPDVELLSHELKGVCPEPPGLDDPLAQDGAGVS

## CC(C)(C)Cc1c(-c2ccc(F)cc2F)sc(N)c1C(=O)c1ccc(Cl)cc1
[1]
  fold change (FC): 3.6
[2]
  fold change (FC): 5.3
[3]
  inhibition: 1%
[4]
  inhibition: 1%
[5]
  inhibition: 1%
[6]
  inhibition: 49%
[7]
  inhibition: 48%

## CC(C)(C)Cc1c(-c2ccc(F)cc2)sc(N)c1C(=O)c1ccc(Cl)cc1
[1]
  fold change (FC): 3.7
[2]
  fold change (FC): 5.5
[3]
  inhibition: 9%
[4]
  inhibition: 1%
[5]
  inhibition: 1%
[6]
  inhibition: 52%
[7]
  inhibition: 50%
